The values that follow come from ChEMBL document CHEMBL4138171, “Design, synthesis and biological evaluation of novel aryldiketo acids with enhanced antibacterial activity against multidrug resistant bacterial strains” (Eur J Med Chem, 2018).

What all share (format): functional
For test [1], the system named is Staphylococcus aureus. Put plainly: Antibacterial activity against methicillin-resistant Staphylococcus aureus NCTC 13373 after 16 hrs by microdilution method. To be noted: NCTC 13373, 16 h. Summed up: (§1)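 Broth microdilution in cation-adjusted Mueller-Hinton broth (20 mg/l Ca2+, 10 mg/L Mg2+), inoculum 5×10^5 CFU/mL. Compounds in DMSO, solvent under 1% in well, tested over 0.12-128 µg/ml. […] Each determined at least twice; values converted to µmol/L.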
A general note: In broth dilution the organism is exposed to a series of concentrations in liquid medium.

Test [2] relates to Staphylococcus aureus. Put plainly: Antibacterial activity against erythromycin-resistant Staphylococcus aureus RN4220 after 16 hrs by microdilution method. To be noted: RN4220, 16 h. A digest of the protocol: as §1
Test [3] concerns Staphylococcus aureus. Briefly: Antibacterial activity against Norfloxacin-resistant Staphylococcus aureus 1199B over-expressing NorA after 16 hrs by microdilution method. Summed up: as §1
The subject of the next test is Escherichia coli. Put plainly: Antibacterial activity against Escherichia coli NCTC 12241 after 16 hrs by microdilution method. Conditions: NCTC 12241, 16 h. A digest of the protocol: (§2)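 Broth microdilution in cation-adjusted Mueller-Hinton broth (20 mg/l Ca2+, 10 mg/L Mg2+), inoculum 5×10^5 CFU/mL. Compounds from DMSO stocks, final DMSO <1%, tested over 0.12–128 µg/ml. Incubated 37 °C and read visually after 16 h. MIC is the lowest concentration with no visible growth, determined at least twice and converted to µmol/L.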

The test system of test [4] is Staphylococcus aureus. Put plainly: Antibacterial activity against methicillin-sensitive Staphylococcus aureus NCTC 12981 after 16 hrs by microdilution method. Conditions: NCTC 12981, 16 h. Summed up: as §2
The subject of test [5] is Staphylococcus aureus. Put plainly: Antibacterial activity against Staphylococcus aureus EMRSA-15 after 16 hrs by microdilution method. Conditions: EMRSA-15, 16 h. Summed up: as §2
The test system of test [6] is Staphylococcus aureus. Briefly: Antibacterial activity against tetracycline/methicillin-resistant Staphylococcus aureus XU212 after 16 hrs by microdilution method. To be noted: XU212, 16 h. Summed up: as §1
The next test has as its system Enterococcus faecalis. Briefly: Antibacterial activity against Enterococcus faecalis NCTC 12697 after 16 hrs by microdilution method. Conditions: NCTC 12697, 16 h. A digest of the protocol: as §2
Another test relates to Bacillus subtilis. Put plainly: Antibacterial activity against Bacillus subtilis NCTC 10400 after 16 hrs by microdilution method. Conditions: NCTC 10400, 16 h. A digest of the protocol: as §2

Where only a bound is given, the exact number is not on record here.

As usually defined, the MIC is the lowest concentration that inhibits growth of the organism. A lower MIC goes with a more susceptible organism. In the case of `O=C(O)CCC(=O)c1cc(C2CCCCC2)ccc1C1CCCCC1`, the minimal inhibitory concentration (MIC) is 94 µM against Staphylococcus aureus [1]; 47 µM with Staphylococcus aureus [2]; 47 µM against Staphylococcus aureus [3]; above 128 µg/mL with Escherichia coli; 94 µM against Staphylococcus aureus [4]; 94 µM with Staphylococcus aureus [5]. For the same compound, the MIC in the test with Staphylococcus aureus [6] amounted to 47 µM.

On to `Cc1cc(C)c(C)c(C(=O)/C=C(\O)C(=O)O)c1C`, for which the MIC is 516 µM against Enterococcus faecalis; above 128 µg/mL in the test on Staphylococcus aureus [1]; above 128 µg/mL in the test with Bacillus subtilis; above 128 µg/mL with Staphylococcus aureus [2]; above 128 µg/mL with Staphylococcus aureus [3]; above 128 µg/mL against Escherichia coli. Also, the minimal inhibitory concentration (MIC) against Staphylococcus aureus [4], with Staphylococcus aureus [5] and with Staphylococcus aureus [6] was above 128 µg/mL throughout.

In the case of `O=C(O)/C(O)=C/C(=O)c1ccccc1`, the results for the MIC in the test with Staphylococcus aureus [3] and with Escherichia coli were above 2660 µM and above 128 µg/mL, respectively.

Turning to `COc1c(N2C[C@@H]3CCCN[C@@H]3C2)c(F)cc2c(=O)c(C(=O)O)cn(C3CC3)c12` [MOXIFLOXACIN], the minimum inhibitory concentration (MIC) turned out to be 0.31 µM against Staphylococcus aureus [2] and 0.62 µM with Staphylococcus aureus [3].

Take `O=C(O)CCC(=O)c1ccc(-c2ccccc2)cc1` [FENBUFEN]: the MIC in the test on Staphylococcus aureus [1], in the test on Staphylococcus aureus [2], in the test on Staphylococcus aureus [3], in the test with Escherichia coli, against Staphylococcus aureus [4] and in the test with Staphylococcus aureus [5] was above 128 µg/mL each time. The compound also had a minimal inhibitory concentration (MIC) against Staphylococcus aureus [6] above 128 µg/mL.

As to `Cc1cccc(C(=O)/C=C(\O)C(=O)O)c1`, the MIC in the test on Enterococcus faecalis, in the test on Staphylococcus aureus [1], in the test on Bacillus subtilis, in the test on Staphylococcus aureus [2], against Staphylococcus aureus [3] and against Escherichia coli was above 128 µg/mL throughout. The MIC against Staphylococcus aureus [4], against Staphylococcus aureus [5] and against Staphylococcus aureus [6] was above 128 µg/mL in each case.

`COc1cccc(C(=O)/C=C(\O)C(=O)O)c1`: the MIC in the test with Enterococcus faecalis, against Staphylococcus aureus [1], against Bacillus subtilis, against Staphylococcus aureus [2], in the test with Staphylococcus aureus [3] and against Escherichia coli was above 128 µg/mL throughout. Moreover, the MIC against Staphylococcus aureus [4], with Staphylococcus aureus [5] and against Staphylococcus aureus [6] was above 128 µg/mL in each case.

Regarding `O=C(O)/C(O)=C/C(=O)c1ccc(N2CCCC2)cc1`, the MIC in the test on Enterococcus faecalis, against Staphylococcus aureus [1], against Bacillus subtilis, in the test with Staphylococcus aureus [2], against Staphylococcus aureus [3] and with Escherichia coli was above 128 µg/mL each time. In addition, the MIC in the test with Staphylococcus aureus [4], with Staphylococcus aureus [5] and in the test with Staphylococcus aureus [6] was above 128 µg/mL in each case.

For `CCCCc1ccc(C(=O)/C=C(\O)C(=O)O)cc1`, the MIC with Enterococcus faecalis was 129 µM; in the test with Staphylococcus aureus [1], 258 µM; with Bacillus subtilis, above 128 µg/mL; in the test on Staphylococcus aureus [2], 258 µM; with Staphylococcus aureus [3], 258 µM; against Escherichia coli, above 128 µg/mL. Further, the MIC against Staphylococcus aureus [4], with Staphylococcus aureus [5] and against Staphylococcus aureus [6] was 258 µM each time.

Take `COc1cc(C)c(C(=O)/C=C(\O)C(=O)O)cc1C`: the minimum inhibitory concentration (MIC) against Enterococcus faecalis, against Staphylococcus aureus [1], against Bacillus subtilis, with Staphylococcus aureus [2], with Staphylococcus aureus [3] and against Escherichia coli was above 128 µg/mL throughout. The MIC in the test on Staphylococcus aureus [4], against Staphylococcus aureus [5] and against Staphylococcus aureus [6] was above 128 µg/mL in each case.

Consider `O=C(O)/C(O)=C/C(=O)c1cccc(C(F)(F)F)c1`, for which the minimum inhibitory concentration (MIC) against Enterococcus faecalis, in the test with Staphylococcus aureus [1], in the test on Bacillus subtilis, in the test with Staphylococcus aureus [2], with Staphylococcus aureus [3] and in the test on Escherichia coli was above 128 µg/mL throughout. The MIC with Staphylococcus aureus [4], against Staphylococcus aureus [5] and in the test with Staphylococcus aureus [6] was above 128 µg/mL throughout.

For `O=C(O)c1cn(C2CC2)c2cc(N3CCNCC3)c(F)cc2c1=O` [CIPROFLOXACIN], the MIC with Enterococcus faecalis was 1.5 µM; in the test on Staphylococcus aureus [2], 0.76 µM.

Turning to `O=C(O)/C(O)=C/C(=O)c1ccc(-c2ccccc2)cc1`, the MIC was above 128 µg/mL against Staphylococcus aureus [2]; 477 µM with Staphylococcus aureus [3]; above 128 µg/mL in the test on Escherichia coli; above 128 µg/mL against Staphylococcus aureus [5]; above 128 µg/mL against Staphylococcus aureus [6].

With `C[C@H]1COc2c(N3CCN(C)CC3)c(F)cc3c(=O)c(C(=O)O)cn1c23` [LEVOFLOXACIN], the results for the MIC in the test with Enterococcus faecalis, against Staphylococcus aureus [2] and in the test with Staphylococcus aureus [3] were 1.4 µM, 0.69 µM and 5.53 µM, respectively.

As for `CCn1cc(C(=O)O)c(=O)c2cc(F)c(N3CCNCC3)cc21` [NORFLOXACIN], the MIC against Enterococcus faecalis was 6.3 µM; in the test on Staphylococcus aureus [2], above 128 µg/mL; with Staphylococcus aureus [3], 106 µM; in the test with Staphylococcus aureus [5], 3.3 µM; against Staphylococcus aureus [6], above 128 µg/mL.

For `CN1CCN(c2ccc(C(=O)/C=C(\O)C(=O)O)cc2)CC1`, the MIC in the test on Enterococcus faecalis, against Staphylococcus aureus [1], with Bacillus subtilis, with Staphylococcus aureus [2], in the test with Staphylococcus aureus [3] and against Escherichia coli was above 128 µg/mL throughout. Also, the MIC against Staphylococcus aureus [4], in the test on Staphylococcus aureus [5] and in the test on Staphylococcus aureus [6] was above 128 µg/mL each time.

For `Cc1cc(C(=O)/C=C(\O)C(=O)O)cc(C)c1O`, the MIC with Enterococcus faecalis, with Staphylococcus aureus [1], against Bacillus subtilis, with Staphylococcus aureus [2], with Staphylococcus aureus [3] and against Escherichia coli was above 128 µg/mL each time. In addition, the minimum inhibitory concentration (MIC) against Staphylococcus aureus [4], against Staphylococcus aureus [5] and with Staphylococcus aureus [6] was above 128 µg/mL each time.

For the compound `CC(C)c1cc(C(C)C)c(C(=O)CCC(=O)O)c(C(C)C)c1`, the MIC with Staphylococcus aureus [1], in the test with Staphylococcus aureus [2], with Staphylococcus aureus [3], against Escherichia coli, in the test on Staphylococcus aureus [4] and with Staphylococcus aureus [5] was above 128 µg/mL throughout. The minimum inhibitory concentration (MIC) in the test with Staphylococcus aureus [6] is above 128 µg/mL.

Regarding `CC(=O)c1cc(C2CCCCC2)ccc1C1CCCCC1`, the MIC against Staphylococcus aureus [1] is 450 µM; against Staphylococcus aureus [2] it was 225 µM; with Staphylococcus aureus [3] it was 450 µM; against Escherichia coli it was above 128 µg/mL; against Staphylococcus aureus [4], 450 µM; in the test with Staphylococcus aureus [5], 225 µM. The same compound returned an MIC with Staphylococcus aureus [6] of 225 µM.

For `O=C(O)/C(O)=C/C(=O)c1ccc2c(c1)CCCC2`, the MIC against Enterococcus faecalis is 260 µM; in the test on Staphylococcus aureus [1], above 128 µg/mL; in the test on Bacillus subtilis it was above 128 µg/mL; against Staphylococcus aureus [2], above 128 µg/mL; with Staphylococcus aureus [3] it was 520 µM; against Escherichia coli it was above 128 µg/mL. In addition, the MIC was above 128 µg/mL with Staphylococcus aureus [4], 520 µM against Staphylococcus aureus [5] and above 128 µg/mL in the test on Staphylococcus aureus [6].

Consider `COc1ccccc1C(=O)/C=C(\O)C(=O)O`, for which the MIC in the test on Enterococcus faecalis, against Staphylococcus aureus [1], in the test on Bacillus subtilis, against Staphylococcus aureus [2], with Staphylococcus aureus [3] and in the test with Escherichia coli was above 128 µg/mL throughout. Also, the MIC with Staphylococcus aureus [4], in the test with Staphylococcus aureus [5] and in the test on Staphylococcus aureus [6] was above 128 µg/mL in each case.

For `CN(C)c1ccc(C(=O)/C=C(\O)C(=O)O)cc1`, the MIC in the test with Enterococcus faecalis, against Staphylococcus aureus [1], against Bacillus subtilis, against Staphylococcus aureus [2], with Staphylococcus aureus [3] and in the test with Escherichia coli was above 128 µg/mL in each case. Also, the minimum inhibitory concentration (MIC) against Staphylococcus aureus [4], with Staphylococcus aureus [5] and in the test on Staphylococcus aureus [6] was above 128 µg/mL each time.

In the case of `Cc1ccccc1C(=O)/C=C(\O)C(=O)O`, the minimum inhibitory concentration (MIC) in the test with Enterococcus faecalis, against Staphylococcus aureus [1], in the test on Bacillus subtilis, with Staphylococcus aureus [2], in the test on Staphylococcus aureus [3] and against Escherichia coli was above 128 µg/mL each time. Also, the MIC against Staphylococcus aureus [4], against Staphylococcus aureus [5] and in the test on Staphylococcus aureus [6] was above 128 µg/mL throughout.

For the compound `CC(C)c1ccc(C(=O)/C=C(\O)C(=O)O)c(C(C)C)c1`, the MIC in the test on Staphylococcus aureus [2] was 232 µM; with Staphylococcus aureus [3] it was 232 µM; in the test on Escherichia coli, above 128 µg/mL; in the test on Staphylococcus aureus [5], 232 µM; in the test with Staphylococcus aureus [6], 464 µM.

`O=C(O)/C(O)=C/C(=O)c1cccc(Br)c1`: the minimum inhibitory concentration (MIC) in the test on Enterococcus faecalis, in the test with Staphylococcus aureus [1], in the test on Bacillus subtilis, against Staphylococcus aureus [2], in the test with Staphylococcus aureus [3] and against Escherichia coli was above 128 µg/mL in each case. Further, the MIC against Staphylococcus aureus [4], against Staphylococcus aureus [5] and in the test with Staphylococcus aureus [6] was above 128 µg/mL each time.

As for `CC(C)c1ccc(C(C)C)c(C(=O)/C=C(\O)C(=O)O)c1`, the MIC is 464 µM against Staphylococcus aureus [2]; 232 µM against Staphylococcus aureus [3]; above 128 µg/mL against Escherichia coli; 232 µM with Staphylococcus aureus [5]; 464 µM against Staphylococcus aureus [6].

In the case of `CC(C)(C)c1ccc(C(=O)/C=C(\O)C(=O)O)cc1`, the minimal inhibitory concentration (MIC) in the test on Staphylococcus aureus [2] was above 128 µg/mL; in the test on Staphylococcus aureus [3], 1030 µM; with Escherichia coli it was above 128 µg/mL; against Staphylococcus aureus [5] it was above 128 µg/mL; with Staphylococcus aureus [6] it was above 128 µg/mL.

As for `Cc1ccc(C(=O)/C=C(\O)C(=O)O)c(C)c1`, the MIC against Enterococcus faecalis, in the test on Staphylococcus aureus [1], against Bacillus subtilis, against Staphylococcus aureus [2], with Staphylococcus aureus [3] and in the test with Escherichia coli was above 128 µg/mL throughout. Further, the MIC in the test on Staphylococcus aureus [4], with Staphylococcus aureus [5] and in the test on Staphylococcus aureus [6] was above 128 µg/mL throughout.
